Broadly, the Tmax is the time at which the peak concentration occurs. Broadly, the AUC(0-inf) is the area under the concentration-time curve extrapolated to infinity.

Data set [1] relates to Plasmodium berghei. Kind of data set: Antimalarial activity against Plasmodium berghei infected in Swiss Webster mouse assessed as mouse survival rate at 11 mg/kg administered once daily via oral gavage for 4 consecutive days beginning 1 hr after infection measured on day 9 post infection relative to control. In kind it is functional. In a few lines:
(§1)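 P. berghei-infected erythrocytes taken from a previously infected mouse were injected intraperitoneally. Oral dosing, once daily for 4 consecutive days, began 1 h after infection, in polyethylene glycol 300/propylene glycol/water (55/25/20 by weight). Chloroquine at 30 mg/kg was the positive control, with a vehicle-only group. Percent survival was recorded daily from day 4 to day 20.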

Data set [2] has as its system Plasmodium berghei. Kind of data set: Antimalarial activity against Plasmodium berghei infected in Swiss Webster mouse assessed as mouse survival rate at 100 mg/kg administered once daily via oral gavage for 4 consecutive days beginning 1 hr after infection measured on day 13 post infection relative to control. The data set is classed as functional. The method, boiled down:
(§2)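 Mice given an intraperitoneal injection of P. berghei-infected erythrocytes taken from a previously infected animal. Oral dosing once daily for 4 consecutive days, starting 1 h after infection. Vehicle: polyethylene glycol 300/propylene glycol/water (weight ratio 55/25/20). Percent survival recorded daily from day 4 to day 20. Chloroquine 30 mg/kg and vehicle-only groups served as controls.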

Data set [3] deals with Plasmodium berghei. The data set can be described thus: Antimalarial activity against Plasmodium berghei infected in Swiss Webster mouse assessed as mouse survival rate at 1.2 mg/kg administered once daily via oral gavage for 4 consecutive days beginning 1 hr after infection measured on day 7 post infection relative to control. The data set is classed as functional. The method, boiled down: as §2

The test system of data set [4] is Plasmodium berghei. The data set can be described thus: Antimalarial activity against Plasmodium berghei infected in Swiss Webster mouse assessed as mouse survival rate at 11 mg/kg administered once daily via oral gavage for 4 consecutive days beginning 1 hr after infection measured on day 8 post infection relative to control. The data set is classed as functional. The method, boiled down: as §1

The test system of data set [5] is Plasmodium berghei. Kind of data set: Antimalarial activity against Plasmodium berghei infected in Swiss Webster mouse assessed as mouse survival rate at 33 mg/kg administered once daily via oral gavage for 4 consecutive days beginning 1 hr after infection measured on day 7 post infection relative to control. In kind it is functional. The method, boiled down:
as §1

The subject of data set [6] is Plasmodium berghei. The data set can be described thus: Antimalarial activity against Plasmodium berghei infected in Swiss Webster mouse assessed as mouse survival rate at 33 mg/kg administered once daily via oral gavage for 4 consecutive days beginning 1 hr after infection measured on day 9 post infection relative to control. The data set is classed as functional. The method, boiled down:
as §1

The test system of data set [7] is Plasmodium berghei. Kind of data set: Antimalarial activity against Plasmodium berghei infected in Swiss Webster mouse assessed as mouse survival rate at 100 mg/kg administered once daily via oral gavage for 4 consecutive days beginning 1 hr after infection measured on day 7 post infection relative to control. In kind it is functional. In a few lines: as §2
The nature of data set [8]: Metabolic stability in rat hepatocytes at 22 uM after 44 hrs. In kind it is ADME, cell-based, Hepatocyte.
For data set [9], the system named is Plasmodium berghei. Kind of data set: Antimalarial activity against Plasmodium berghei infected in Swiss Webster mouse assessed as mouse survival rate at 33 mg/kg administered once daily via oral gavage for 4 consecutive days beginning 1 hr after infection measured on day 6 post infection relative to control. The data set is classed as functional. The method, boiled down: as §1

The subject of data set [10] is Plasmodium berghei. Kind of data set: Antimalarial activity against Plasmodium berghei infected in Swiss Webster mouse assessed as mouse survival rate at 11 mg/kg administered once daily via oral gavage for 4 consecutive days beginning 1 hr after infection measured on day 6 post infection relative to control. The data set is classed as functional. In a few lines: as §1

The subject of data set [11] is Plasmodium berghei. Kind of data set: Antimalarial activity against Plasmodium berghei infected in Swiss Webster mouse assessed as mouse survival rate at 33 mg/kg administered once daily via oral gavage for 4 consecutive days beginning 1 hr after infection measured on day 12 post infection relative to control. The data set is classed as functional. In a few lines: as §1

Data set [12] relates to Plasmodium berghei. The data set can be described thus: Antimalarial activity against Plasmodium berghei infected in Swiss Webster mouse assessed as mouse survival rate at 0.1 mg/kg administered once daily via oral gavage for 4 consecutive days beginning 1 hr after infection measured on day 6 post infection relative to control. In kind it is functional. The method, boiled down: as §2

Data set [13] deals with Plasmodium berghei. The data set can be described thus: Antimalarial activity against Plasmodium berghei infected in Swiss Webster mouse assessed as mouse survival rate at 33 mg/kg administered once daily via oral gavage for 4 consecutive days beginning 1 hr after infection measured on day 5 post infection relative to control. In kind it is functional. In a few lines: as §1

Data set [14] has as its system Plasmodium berghei. Kind of data set: Antimalarial activity against Plasmodium berghei infected in Swiss Webster mouse assessed as mouse survival rate at 33 mg/kg administered once daily via oral gavage for 4 consecutive days beginning 1 hr after infection measured on day 14 post infection relative to control. In kind it is functional. The method, boiled down:
as §1

Data set [15] relates to Plasmodium berghei. The data set can be described thus: Antimalarial activity against Plasmodium berghei infected in Swiss Webster mouse assessed as mouse survival rate at 3.7 mg/kg administered once daily via oral gavage for 4 consecutive days beginning 1 hr after infection measured on day 4 post infection relative to control. In kind it is functional. The method, boiled down: as §1

Data set [16] concerns Plasmodium berghei. The data set can be described thus: Antimalarial activity against Plasmodium berghei infected in Swiss Webster mouse assessed as mouse survival rate at 100 mg/kg administered once daily via oral gavage for 4 consecutive days beginning 1 hr after infection measured on day 4 post infection relative to control. In kind it is functional. The method, boiled down: as §2

For data set [17], the system named is Plasmodium berghei. The data set can be described thus: Antimalarial activity against Plasmodium berghei infected in Swiss Webster mouse assessed as mouse survival rate at 100 mg/kg administered once daily via oral gavage for 4 consecutive days beginning 1 hr after infection measured on day 11 post infection relative to control. The data set is classed as functional. In a few lines: as §2

For data set [18], the system named is Plasmodium berghei. The data set can be described thus: Antimalarial activity against Plasmodium berghei infected in Swiss Webster mouse assessed as mouse survival rate at 33 mg/kg administered once daily via oral gavage for 4 consecutive days beginning 1 hr after infection measured on day 13 post infection relative to control. In kind it is functional. The method, boiled down:
as §1

In data set [19] the test system is Plasmodium berghei. The data set can be described thus: Antimalarial activity against Plasmodium berghei infected in Swiss Webster mouse assessed as mouse survival rate at 33 mg/kg administered once daily via oral gavage for 4 consecutive days beginning 1 hr after infection measured on day 10 post infection relative to control. The data set is classed as functional. In a few lines:
as §1

Data set [20] deals with Plasmodium berghei. The data set can be described thus: Antimalarial activity against Plasmodium berghei infected in Swiss Webster mouse assessed as mouse survival rate at 200 mg/kg administered once daily via oral gavage for 4 consecutive days beginning 1 hr after infection measured on day 4 post infection relative to control. The data set is classed as functional. The method, boiled down:
as §1

A short description of data set [21]: Metabolic stability in human hepatocytes at 22 uM after 44 hrs. The data set is classed as ADME, cell-based, Hepatocyte.
The subject of data set [22] is Plasmodium berghei. Kind of data set: Antimalarial activity against Plasmodium berghei infected in Swiss Webster mouse assessed as mouse survival rate at 1.2 mg/kg administered once daily via oral gavage for 4 consecutive days beginning 1 hr after infection measured on day 5 post infection relative to control. The data set is classed as functional. The method, boiled down:
as §2

Data set [23] relates to Plasmodium berghei. The data set can be described thus: Antimalarial activity against Plasmodium berghei infected in Swiss Webster mouse assessed as mouse survival rate at 100 mg/kg administered once daily via oral gavage for 4 consecutive days beginning 1 hr after infection measured on day 12 post infection relative to control. In kind it is functional. In a few lines:
as §2

In data set [24] the test system is Plasmodium falciparum. Kind of data set: Antimalarial activity against Plasmodium falciparum 3D7 0087/N9 infected in NOD/SCID IL2R gamma null mouse assessed as reduction in parasitemia administered once daily via oral gavage for 4 consecutive days measured on day 4 post infection. The data set is classed as functional. Particulars: 3D7 0087/N9, po, 96 h. The method, boiled down:
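Human-erythrocyte-engrafted NODscidIL2Rγnull mice carrying P. falciparum Pf3D70087/N9 in peripheral blood; compound given orally once daily for four consecutive days.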

Data set [25] can be described thus: Terminal half life in CD1 mouse at 5 mg/kg, po via gavage by HPLC/MS analysis. In kind it is ADME, organism-based. Particulars: in vivo, read-out: beta t1/2 (converted). In a few lines:
(§3)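 Female CD-1 mice, male SD rats or beagle dogs given 5 mg/kg by iv injection or oral gavage. Formulation was PEG300/propylene glycol/water 55/25/20, pH 6. Blood samples analysed by HPLC–MS/MS; parameters include AUC0-inf extrapolated to infinity and terminal half-life.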

Data set [26] in a line: Tmax in CD1 mouse plasma at 5 mg/kg, po via gavage by HPLC/MS analysis. The data set is classed as ADME, organism-based. The method, boiled down: as §3
A short description of data set [27]: AUC (0 to infinity) in CD1 mouse at 5 mg/kg, po via gavage by HPLC/MS analysis. In kind it is ADME, organism-based. The arrangement: dose 5 mg/kg, time infinity, route oral. As to conditions: in vivo.
Data set [28] is described as follows: Volume of distribution at steady state in CD1 mouse at 5 mg/kg, iv by HPLC/MS analysis. In kind it is ADME, organism-based. As to conditions: in vivo, read-out: Vdss. The method, boiled down:
as §3

As to `CCCC1(O)CN(C(=O)c2cnc(Oc3ccc4c(c3C)B(O)OC4)cn2)C1`, the values for the survival at 11 mg/kg in data set [1], in [4] and in [10] were 0%, 80% and 100%, respectively. Also, the survival at 100 mg/kg in data set [2], in data set [7], in [16], in data set [17] and in data set [23] was 100% throughout. Also, the survival at 1.2 mg/kg in [3] came out at 0%; in data set [22], 100%. Further, the survival at 33 mg/kg worked out at 100% in data set [5]; 100% in data set [6]; 100% in data set [9]; 100% in data set [11]; 100% in data set [13]; 0% in [14]. Besides, the survival at 33 mg/kg in data set [18] and in [19] was 100% each time. Besides, the Stability result in data set [8] and in data set [21] was “Stable” each time. Moreover, the survival at 0.1 mg/kg in data set [12] is 100%. Moreover, the survival at 3.7 mg/kg in data set [15] was 100%. Further, the survival at 200 mg/kg in data set [20] was found to be 100%.
Regarding `Cc1c(Oc2cnc(C(=O)N3CC(O)(C(C)C)C3)cn2)ccc2c1B(O)OC2`, the survival at 11 mg/kg in [1] was 60%; in data set [4], 60%; in data set [10], 100%. The survival at 100 mg/kg in [2], in [7], in [16], in data set [17] and in [23] was 100% each time. For the same compound, the survival at 33 mg/kg turned out to be 100% in data set [5]; 100% in data set [6]; 100% in data set [9]; 100% in [11]; 100% in data set [13]; 0% in data set [14]. The survival at 33 mg/kg in data set [18] and in data set [19] was 100% each time. The Stability entry in [8] and in data set [21] was “Stable” in each case. In addition, the ED90 in data set [24] is < 5 mg/kg. The survival at 0.1 mg/kg in data set [12] is 100%. Moreover, the survival at 3.7 mg/kg in data set [15] was 100%. Moreover, the survival at 200 mg/kg in data set [20] amounted to 100%.
As for `Cc1c(Oc2cnc(C(=O)N3CC(C)(O)C3)cn2)ccc2c1B(O)OC2`, the survival at 11 mg/kg in data set [1] was determined as 0%; in data set [4], 100%; in data set [10], 100%. Besides, the survival at 100 mg/kg in [2], in data set [7], in [16], in data set [17] and in data set [23] was 100% throughout. Further, the values for the survival at 1.2 mg/kg in data set [3] and in data set [22] were 0% and 100%, respectively. The survival at 33 mg/kg in [5] is 100%; in data set [6], 100%; in data set [9], 100%; in [11], 100%; in [13], 100%; in [14] it was 0%. In addition, the survival at 33 mg/kg in data set [18] and in data set [19] was 100% throughout. Also, in data set [25], the half-life is 6.8 h. In addition, in [26], the time of peak concentration (Tmax) is 0.5 h. For the same compound, the Stability entry in data set [8] and in data set [21] was “Stable” throughout. For the same compound, in data set [27], the AUC(0-inf) was 20.7 µg·h/mL. The Vd in data set [28] stood at 0.888 L/kg. Further, the ED90 in data set [24] was 0.85 mg/kg. For the same compound, the survival at 0.1 mg/kg in data set [12] came out at 100%. Further, the survival at 3.7 mg/kg in data set [15] stood at 100%.

For the origin of these results see ChEMBL document CHEMBL4038305, “Benzoxaborole Antimalarial Agents. Part 5. Lead Optimization of Novel Amide Pyrazinyloxy Benzoxaboroles and Identification of a Preclinical Candidate” (J Med Chem, 2017).
